IMP-1 inhibitor: inhibitors of Pseudomonas aeruginosa IMP-1 metallo-beta-lactamase; AID 1556; actives 0.45% (n = 290,000); inhibition, % at 5.6 µM; purified IMP-1, nitrocefin hydrolysis, epi-absorbance fluorescence;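 active = inhibition above the mean plus 3 SD of all compounds in the same screening run, cut at about 4.5% in these data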;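 also: 0% = IMP-1 with DMSO and 100% = DMSO wells lacking enzyme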
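System: purified IMP-1; amount: IMP-1 0.2 nM before substrate addition; compound: single dose, 5.6 µM; times: 25 °C, 15 min preincubation, 25 min reaction; signal: Epi-absorbance via hydrolysed-nitrocefin quenching of white-plate fluorescence, 480/530 nm, EDTA stop; benchmarks: DMSO with and without IMP-1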
VIM-2 inh: blocks Pseudomonas aeruginosa VIM-2 metallo-beta-lactamase. purified VIM-2, nitrocefin hydrolysis, epi-absorbance fluorescence. inhibition, % at 5.6 µM. actives 0.89% (n = 290,000). AID 1527;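 active = inhibition above the mean of all tested compounds plus 3 SD, cutoff set per screening run, cut at about 7.5% in these data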;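 also: red hydrolysis product quenches plate fluorescence so inhibitors raise well fluorescence; 0% = enzyme with DMSO and 100% = DMSO without enzyme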
RAD54 branch: inhibitors of human RAD54 branch migration. Q92698. RAD54 Holliday junction branch migration, FAM/BHQ fluorescence. inhibition, % at 10.4 µM. actives 0.14% (n = 360,000). AID 602329;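 active = mean normalized replicate activity at least 40 and at least half of replicates scoring 40 or more; inconclusive = only one of the two criteria met; inactive = mean below 40 and under half of replicates reaching 40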;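 also: 0% = median of neutral control wells and 100% = median of positive control wells; inhibitors cause a drop in the FAM fluorescence signal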
Target sequence (Q92698 whole entry, looked up): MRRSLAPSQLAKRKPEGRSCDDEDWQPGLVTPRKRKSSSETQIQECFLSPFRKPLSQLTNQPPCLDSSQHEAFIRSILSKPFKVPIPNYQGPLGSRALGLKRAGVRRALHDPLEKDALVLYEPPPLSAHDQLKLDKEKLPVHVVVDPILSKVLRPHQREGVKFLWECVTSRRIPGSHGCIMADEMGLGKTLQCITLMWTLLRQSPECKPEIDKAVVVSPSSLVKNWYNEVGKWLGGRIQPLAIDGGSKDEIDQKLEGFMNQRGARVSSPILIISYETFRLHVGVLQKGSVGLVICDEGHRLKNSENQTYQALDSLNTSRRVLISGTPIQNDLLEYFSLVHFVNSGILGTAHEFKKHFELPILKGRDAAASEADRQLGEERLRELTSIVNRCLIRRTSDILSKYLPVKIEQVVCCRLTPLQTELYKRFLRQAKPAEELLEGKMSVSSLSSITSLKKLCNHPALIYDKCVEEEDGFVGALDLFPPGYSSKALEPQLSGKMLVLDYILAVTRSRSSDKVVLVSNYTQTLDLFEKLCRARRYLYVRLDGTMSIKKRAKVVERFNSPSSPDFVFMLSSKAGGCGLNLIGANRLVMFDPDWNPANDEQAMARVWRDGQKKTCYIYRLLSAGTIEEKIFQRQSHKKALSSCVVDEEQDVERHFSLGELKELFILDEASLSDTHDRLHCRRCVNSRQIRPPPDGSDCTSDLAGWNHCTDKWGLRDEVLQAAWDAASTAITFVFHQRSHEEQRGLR
PvdQ acylase: blocks Pseudomonas aeruginosa PvdQ acylase activity. purified PvdQ acylase, fluorescence plate reader. inhibition, % at 10 µM. actives 0.063% (n = 340,000); in the data active = inhibition above about 30%, passing the limit was not always enough; inconclusive = no clear call, values can overlap the other calls;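 also: 0% = vehicle neutral wells and 100% = reference inhibitor wells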
DNA FID counter: counter-screen for HCV NS3 helicase inhibitors: DNA intercalator displacement | DNA fluorescent intercalator displacement, fluorescence | inhibition, % at 7.9 µM | actives 0.17% (n = 290,000) | AID 1845; in the data active = inhibition above about 37%;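 also: 0% = vehicle and 100% = reference compound; higher means more ethidium bromide displaced from hairpin DNA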
Rad54 DNA ctr: counter-screen for Rad54 inhibitors: DNA binding compounds; AC50, µM (highest dose often 35 µM), for inactives: at the highest dose activity change, negative = DNA binding; Acridine orange-DNA displacement, fluorescence polarization, 20 min; AID 651673; actives 8% (n = 460); shares compounds with RAD54 branch;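 active = signal drop giving an AC50 within twice the top valid tested concentration of each sample, actives reach about 35 µM in these data; inactive = activity opposite to expected, plus the rest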;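 also: polarization loss reports compound binding to salmon sperm DNA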
The depositor's hits bear a star; ? = inconclusive; · = no result shown. Most compounds without a hit are left out; they make up all but 1% or so of the library.

SMILES	IMP-1 inhibitor	VIM-2 inh	RAD54 branch	PvdQ acylase	DNA FID counter	Rad54 DNA ctr
CN(C)CCCNc1nc2cc(-c3ccc4c(ccn4C)c3)sc2c(=O)n1C	·	·	54.4*	·	·	0.1%
CCN(CC)c1nc(C(N)=O)cc(-c2ccccc2)n1	-1.6	1.2	-6.6	-8.3	-21.0	·
COc1ccc(CN(C)C[C@H]2OCCCC[C@H](C)Oc3ccc(NS(=O)(=O)c4ccc(Cl)cc4)cc3C(=O)N([C@@H](C)CO)C[C@@H]2C)cc1	·	·	-10.9	·	·	·
S=c1[nH]nc(-c2ccncc2)n1Cc1ccccc1	-2.3	4.9	·	-9.1	-2.0	·
COc1ccc(-c2oc3ncnc(NCCCN(C)C)c3c2-c2ccc(OC)cc2)cc1	-1.3	-1.8	74.7*	-24.3	18.7	16.7%
O=C(Nc1ccc2ccccc2c1)c1cccc2ccccc12	·	·	-5.0	-13.0	·	·
C[C@H](CO)N1C[C@H](C)[C@@H](CN(C)S(C)(=O)=O)Oc2c(NC(=O)c3nc4ccccc4s3)cccc2C1=O	·	·	7.1	·	·	·
CCN(CC)Cc1cc2[nH]c3c4ccc(Cl)cc4ncc3c2cc1OC	-4.0	-0.6	101.2*	-20.3	58.8*	6.3%
CN(C)CCN(C(=O)c1ccco1)c1nc2cc3c(cc2s1)OCCO3	0.7	1.4	64.1*	-12.3	8.6	2.1%
CCCn1c2ccc(F)cc2c2nnc(SCCN3CCOCC3)nc21	-2.3	4.4	10.5	-8.6	-19.2	·
COC(OC)C1(C)C(C#N)=C(N)Oc2c1c(=O)oc1ccccc21 (stereo not given)	-2.0	-1.3	4.0	8.9	-8.3	·
COc1ccccc1C(=O)Nc1c2c(nn1-c1ccc([N+](=O)[O-])cc1)CS(=O)(=O)C2	-3.2	0.9	-10.2	-4.7	-3.1	·
COc1ncccc1-c1cc2nc(NCCCN(C)C)n(C)c(=O)c2s1	·	·	90.0*	·	·	-18.8%
CC(=O)N1CC[C@@H]2[C@H]1c1cc(-c3ccc(C#N)cc3)ccc1N(C)[C@@H]2CO	·	·	-6.4	·	·	·
Cc1csc(NC(=O)c2nc3nccc(C)n3n2)n1	-6.2	-3.6	-3.1	9.2	1.3	·
CO[C@@H]1CN(C)C(=O)c2cc(NC(=O)Nc3c(C)noc3C)ccc2OC[C@@H](C)N(CC2CC2)C[C@@H]1C	·	·	-4.1	·	·	·
COc1ccc(S(=O)(=O)Nc2cccc3c2O[C@@H](CN(C)S(=O)(=O)c2ccc(Cl)cc2)[C@H](C)CN([C@H](C)CO)C3=O)cc1	·	·	-4.6	·	·	·
C[C@@H]1CCCCO[C@H](CN(C)S(=O)(=O)c2ccc(Cl)cc2)[C@@H](C)CN([C@@H](C)CO)C(=O)c2cc(NC(=O)c3ccccc3)ccc2O1	·	·	-3.9	·	·	·
CC(C)C#Cc1cnc2c(c1)C(=O)N([C@@H](C)CO)C[C@H](C)[C@@H](CN(C)C(=O)C1CCC1)O2	·	·	0.8	·	·	·
CN(C)CCCNc1ncnc2sc(-c3ccccc3)cc12	0.2	0.6	64.4*	-9.9	27.0	-18.2%
CCOC(=O)c1c(NC(C)=O)sc2c(OCC(O)CNC(C)(C)C)c(Br)ccc12 (stereo not given)	-3.6	6.2	?	-10.4	22.1	-12.0%
Cc1cc(Nc2ccc3c(c2)OCCO3)c2cccc(C)c2n1	-1.4	6.1	64.5*	-11.4	5.8	9.4%
Cc1ccc2nc(C)cc(Nc3ccc4c(c3)OCCO4)c2c1	-2.4	10.8*	59.8*	12.1	-0.7	-9.1%
CCC(=O)N1CC[C@@H]2[C@H]1c1cc(C#Cc3ccccc3)ccc1N[C@@H]2CO	·	·	-9.5	·	·	·
COc1ccc(NC(=O)c2ccc(-c3ccc(-c4noc(C)n4)cc3C)cc2)cc1N1CCN(C)CC1	·	·	54.3*	-8.9	·	3.1%
SMILES	IMP-1 inhibitor	VIM-2 inh	RAD54 branch	PvdQ acylase	DNA FID counter	Rad54 DNA ctr
CCOC(=O)N(C)C[C@@H]1OCc2ccccc2-c2c(n(C)c3ccccc23)C(=O)N([C@H](C)CO)C[C@@H]1C	·	·	4.4	·	·	·
CCOC(=O)/C(=C/C=C1\Sc2ccccc2N1CC)C(C)=O	3.9	5.0	-231.4	17.9	-22.3	·
Cc1cccc(-c2nc(NCCCN(C)C)c3ccccc3n2)c1	-3.1	7.8*	82.2*	-10.5	63.0*	-20.9%
COc1ccc(N2CCN(C(=O)CSc3nnc4c5cc(C)ccc5n(C)c4n3)CC2)cc1	-1.1	1.5	-7.8	-5.2	-5.5	·
Cc1ccc(-c2nc(NCCN(C)C)c3ccccc3n2)cc1	-1.6	1.0	77.9*	12.2	70.7*	-20.2%
Cc1nn(C)cc1-c1n[nH]c(=S)n1-c1ccc(F)cc1	-1.8	4.9	·	-3.7	-9.2	·
NCCN1CCN(CCN)CC1	-5.9	-8.6	50.1*	-4.0	9.8	-11.0%
Cc1ccc(S(=O)(=O)N(C)C[C@@H]2Oc3ccc(NC(=O)CCC(F)(F)F)cc3C(=O)N([C@H](C)CO)C[C@@H]2C)cc1	·	·	1.0	·	·	·
CCCN(CCC)c1nc(-c2ccccn2)nc2ccccc12	-4.1	6.0	89.6*	0.7	5.2	-15.0%
CN(C)CCNC(=O)c1cc2c(s1)-c1ccc(Cl)cc1SC2	-2.6	-1.1	56.7*	-12.6	24.6	7.6%
CCC(=O)N(C)C[C@H]1Oc2ncc(C#CCC(C)C)cc2C(=O)N([C@@H](C)CO)C[C@@H]1C	·	·	-38.6	·	·	·
Cc1ccc(-c2nc(NCCCO)c3ccccc3n2)cc1	0.1	1.5	?	-15.8	14.2	-1.6%
CCOc1ccc2[nH]c3c(NCCN(C)C)ncnc3c2c1	-3.5	0.7	?	-12.4	24.9	0.0%
COc1cccc(-c2cc3nc(NCCCN(C)C)n(C)c(=O)c3s2)c1	·	·	62.3*	·	·	-2.1%
c1ccc2c(c1)nc(N1CCCCC1)c1ccccc12	-4.4	-3.6	·	-0.2	3.0	·
CC(C)c1nc(SCC(=O)Nc2nccs2)c2ccccc2n1	-2.0	-1.5	11.4	-12.0	-18.9	·
CNC(C)C#Cc1ccc2oc3cccc(OC)c3c(=O)c2c1 (stereo not given)	0.7	8.3*	?	4.3	-20.0	-13.7%
CN(C)CCCNc1nc2cc(-c3ccc(C(=O)N4CCN(C)CC4)cc3)sc2c(=O)n1C	·	·	?	·	·	-15.9%
O=C(C[C@H]1C[C@H]2c3cc(NC(=O)c4cccnc4)ccc3O[C@H]2[C@H](CO)O1)NCc1ccccn1	·	·	2.0	·	·	·
CN(C)CCNc1cc(-c2ccncc2)nc2ccccc12	-5.1	-0.6	57.5*	-3.5	77.0*	0.2%
CN(C)CCCNc1nc(-c2ccc(Cl)cc2)nc2ccccc12	-3.1	0.6	70.8*	-14.7	54.2*	-18.0%
c1ccc(-c2nc(NCCCN3CCOCC3)c3ccccc3n2)cc1	1.4	10.2*	?	-14.5	54.8*	5.9%
CCC(=O)N(C)C[C@@H]1Oc2cc(-c3ccncc3)ccc2S(=O)(=O)N([C@@H](C)CO)C[C@@H]1C	·	·	-9.0	·	·	·
CN(C)CCCNc1c2c(nc3ccccc13)CCC2	-3.0	2.2	66.9*	-6.7	52.9*	-17.4%
CN(C)CCN(C(=O)CN1C(=O)c2ccccc2C1=O)c1nc2cc3c(cc2s1)OCO3	-2.5	-1.3	59.9*	-1.8	27.3	-9.2%
CN1[C@@H]2Cn3c(ccc(-c4cccc(F)c4)c3=O)[C@H]1[C@@H](C(=O)N1CCCCC1)[C@@H]2CO	·	·	-9.5	·	·	·

Bioassay records (PubChem BioAssay)
